Screens deposited in PubChem by Sanford-Burnham Center for Chemical Genomics.
LMPTP inh: blocks human LMPTP phosphatase; actives 0.22% (n = 360,000); inhibition, % at 20 µM; recombinant LMPTP-A, OMFP fluorogenic substrate, fluorescence intensity; AID 651560; P24666;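 active means compounds that cut the enzyme signal by at least half of the control window in the single-dose screen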
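Buffer or medium: Bis-Tris pH 6.0, DTT, detergent; Assay system: LMPTP-A enzyme; Quantity: 0.625 nM enzyme; Detection: endpoint fluorescence intensity; Times: 50 min dark incubation at room temperature; Controls: substrate-only low control, DMSO enzyme-plus-substrate high control; Doses: single 20 µM dose; Read-out: percent inhibition versus substrate-only and uninhibited controls; Reagent: 400 µM OMFP.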
HKDC1 inh: inhibitors of human hexokinase HKDC1 | Q2TB90 | recombinant HKDC1, G6PDH/diaphorase resazurin coupled fluorescence | inhibition, % at 20 µM | actives 0.16% (n = 340,000);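 active means inhibition above about 35% when tested at 20 µM, limit read from the data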
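Material: recombinant HKDC1 hexokinase; Amount: HKDC1 at 5 µg/mL; Medium: Tris pH 8.0 buffer with MgCl2, Tween-20, BSA, BME; Schedule: 90 min reaction incubation at room temperature, dark; Technique: coupled resazurin fluorescence, excitation 525 nm, emission 613 nm.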
STEP inh: blocks human striatal-enriched tyrosine phosphatase | P54829 | recombinant STEP, OMFP fluorogenic substrate, fluorescence | inhibition, % at 20 µM | actives 0.25% (n = 360,000);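 active means inhibition at 20 µM, scaled per plate between control wells, above about 37%, limit read from the data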
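Assay system: isolated STEP enzyme / Timing: 20 min at room temperature, dark / Doses: 20 µM, 1% DMSO / Technique: fluorescence intensity, excitation 480 nm, emission 540 nm / Reagent: fluorogenic phosphatase substrate OMFP at 25 µM final / Measure: percent inhibition scaled to no-enzyme and uninhibited-enzyme controls, plate-pattern corrected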
DNMT1 block: inhibitors of human DNMT1; P26358; DNMT1 molecular beacon, Hinp1I cleavage, fluorescence; inhibition (reported as % activation of signal), % at 10 µM; actives 0.83% (n = 360,000); AID 588458; in the data active means inhibition above about 50%
Target sequence (P26358 504-1616 limits assumed): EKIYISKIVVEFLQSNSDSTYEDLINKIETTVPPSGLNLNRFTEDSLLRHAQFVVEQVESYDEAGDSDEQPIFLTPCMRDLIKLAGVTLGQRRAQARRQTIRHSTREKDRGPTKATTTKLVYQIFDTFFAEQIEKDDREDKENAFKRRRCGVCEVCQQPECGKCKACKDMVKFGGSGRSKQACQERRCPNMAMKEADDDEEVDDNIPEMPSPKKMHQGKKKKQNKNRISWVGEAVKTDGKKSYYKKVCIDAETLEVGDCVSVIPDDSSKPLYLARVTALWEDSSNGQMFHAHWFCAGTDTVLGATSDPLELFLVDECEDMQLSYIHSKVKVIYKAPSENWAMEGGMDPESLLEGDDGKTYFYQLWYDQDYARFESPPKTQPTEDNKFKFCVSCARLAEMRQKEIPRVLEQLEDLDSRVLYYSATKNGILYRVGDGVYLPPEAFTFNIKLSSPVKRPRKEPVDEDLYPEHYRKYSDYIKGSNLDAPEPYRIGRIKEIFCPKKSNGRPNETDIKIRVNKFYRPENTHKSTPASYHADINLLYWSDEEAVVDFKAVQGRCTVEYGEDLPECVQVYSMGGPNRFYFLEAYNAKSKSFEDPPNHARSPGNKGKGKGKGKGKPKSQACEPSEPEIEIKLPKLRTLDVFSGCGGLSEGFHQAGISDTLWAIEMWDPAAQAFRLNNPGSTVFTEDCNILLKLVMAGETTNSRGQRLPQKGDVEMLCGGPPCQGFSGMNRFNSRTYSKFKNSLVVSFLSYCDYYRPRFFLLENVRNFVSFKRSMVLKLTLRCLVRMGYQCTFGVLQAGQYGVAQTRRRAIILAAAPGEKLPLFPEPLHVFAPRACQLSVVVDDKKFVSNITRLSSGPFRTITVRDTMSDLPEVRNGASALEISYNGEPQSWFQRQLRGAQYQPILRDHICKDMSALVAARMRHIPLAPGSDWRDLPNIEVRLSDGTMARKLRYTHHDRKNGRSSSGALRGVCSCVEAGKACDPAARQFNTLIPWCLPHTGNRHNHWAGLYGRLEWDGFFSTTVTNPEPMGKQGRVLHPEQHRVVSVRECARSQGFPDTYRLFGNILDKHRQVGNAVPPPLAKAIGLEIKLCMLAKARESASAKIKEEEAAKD
SUMO1-SIM PPI: SUMO1-SIM interaction modulation. SUMO1 binding to a labelled peptide, TR-FRET, 1 h. actives 0.33% (n = 360,000). P63165. inhibition, % at 20 µM; in the data active means inhibition above about 37%
Scp1 inh: inhibitors of human Scp-1 phosphatase. Q9GZU7. Recombinant Scp1, phosphopeptide, malachite green phosphate absorbance. inhibition, % at 20 µM. actives 0.88% (n = 340,000). AID 493091;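 active means inhibition above about 50% at 20 µM, limit read from the data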
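Test system: SCP-1 phosphatase catalytic domain, residues 76-261 | Compound dosing: One concentration, 20 µM, with 1.0% DMSO | Schedule: 45 min room-temperature reaction, 5 min colour, 30 min stabiliser | Detection: Absorbance at 630 nm | Read-out basis: % inhibition of SCP-1 phosphate liberation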
Scp-1 conf: Scp-1 (human) inhibition, single-dose confirmed | shares compounds with Scp1 inh | recombinant SCP-1 catalytic domain, phosphate release, malachite green absorbance | inhibition, % at 20 µM | actives 61% (n = 2,500)
MG interference: counter-screen for Scp-1 inhibitors: colorimetric interference; shares compounds with Scp1 inh; Colorimetric interference counterscreen, malachite green absorbance 630 nm; apparent inhibition (interference), % at 20 µM; 2,500 tested, under 10 active; AID 540313;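 further: compounds added after enzyme reaction finished so only phosphate colour detection is probed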
Scp-1 Tm shift: Scp-1 (human) binding by thermal shift; shares compounds with Scp1 inh; Recombinant SCP1, Sypro Orange thermal shift Tm; thermal shift relative to vanadate control, % at 40 µM; actives 25% (n = 1,500); AID 540329;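 active means substances whose mean melting-temperature shift, as a percentage of the reference inhibitor's shift, reaches about 5.3%, limit read from the data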
HKDC1 act conf2: confirmation of human HKDC1 activators | recombinant HKDC1, G6PDH/diaphorase resazurin fluorescence; active compounds read low | actives 14% (n = 740) | inhibition, % at 20 µM | shares compounds with HKDC1 inh | AID 504708;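 active means inhibition at or below a set negative limit, negative inhibition meaning the enzyme was activated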
DNMT1 inh conf: confirmation of human DNMT1 inhibitors. inhibition, % at 10 µM. actives 8% (n = 2,300). DNMT1 molecular beacon HinP1I cleavage, fluorescence. shares compounds with DNMT1 block;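 active means average inhibition of at least 30% in the single-concentration confirmation test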
Beacon interf: shows spectral interference in the DNMT1 beacon assay; DNMT1 molecular beacon spectral interference counterscreen, fluorescence 485/520; shares compounds with DNMT1 block; actives 1% (n = 2,300); activation (fluorescence interference), % at 10 µM;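 active means activation of at least 30% at 10 µM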;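 further: DNMT1 catalytic domain with a HinP1I cleavage step and a FAM/dabcyl DNA beacon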
Numbers stand for hits. The list is not random: actives were taken first. Their share in the collection is about 1.8%.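 How the source made its calls, unless noted: active means inhibition of at least 30% at 20 µM; inactive means the rest.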

For CC(=NNC(=S)N1CC2CCC(CC2)C1)c1nccs1 the results were LMPTP inh inactive, HKDC1 inh inactive, STEP inh inactive, DNMT1 block inactive, SUMO1-SIM PPI inactive, Scp1 inh inactive and HKDC1 act conf2 -42.1.
Screening O=c1nc(/C=C/c2ccc(Cl)cc2Cl)cc(C(F)(F)F)[nH]1 returned LMPTP inh inactive, HKDC1 inh 35.1, STEP inh inactive, DNMT1 block inactive, SUMO1-SIM PPI inactive, Scp1 inh inactive and HKDC1 act conf2 inactive.
Cc1ccc(/C=C2/C(=O)NC(=O)N(CCc3ccc(F)cc3)C2=O)o1 was read as LMPTP inh inactive, HKDC1 inh inactive, STEP inh inactive, DNMT1 block inactive, SUMO1-SIM PPI inactive and Scp1 inh inactive.
For COc1cc(O)cc2c1cc([N+](=O)[O-])c1c(C(=O)O)cc3c(c12)OCO3 the results were LMPTP inh inactive, HKDC1 inh 35.8, STEP inh inactive, DNMT1 block inactive, SUMO1-SIM PPI inactive, Scp1 inh inactive and HKDC1 act conf2 inactive.
Cc1ccccc1N1C(=O)NC(=O)/C(=C\c2ccc3c(c2)CCCN3Cc2ccccc2)C1=O was read as LMPTP inh inactive, HKDC1 inh 35.1, STEP inh inactive, DNMT1 block inactive, SUMO1-SIM PPI inactive, Scp1 inh inactive and HKDC1 act conf2 inactive.
Screening COC(=O)C1=C(c2ccc(F)cc2OCc2ccccc2)C[C@@H]2CC[C@H]1N2C(=O)NCc1ccccc1Cl returned LMPTP inh inactive, HKDC1 inh inactive, STEP inh inactive, DNMT1 block inactive, SUMO1-SIM PPI inactive and Scp1 inh inactive.
Screening COc1ccccc1CCNCc1cc2c(cc1[N+](=O)[O-])OCO2 returned LMPTP inh inactive, HKDC1 inh inactive, STEP inh inactive, DNMT1 block inactive, SUMO1-SIM PPI inactive and Scp1 inh inactive.
`Brc1ccc(C2N3CCCN23)cc1` (centres undefined) gave LMPTP inh inactive, HKDC1 inh inactive, STEP inh inactive, DNMT1 block inactive, SUMO1-SIM PPI inactive, Scp1 inh inactive and HKDC1 act conf2 inactive.
`O=C1NC(=S)NC(=O)C1=Cc1ccc2c(c1)CCN2CCCCl` gave LMPTP inh 76.5, HKDC1 inh 59.0, STEP inh 60.3, DNMT1 block 102.3, SUMO1-SIM PPI 75.8, Scp1 inh 90.8 and HKDC1 act conf2 inactive.
Screening O=CNc1ccc(OP(=O)(Oc2ccccc2)Oc2ccccc2)cc1 returned LMPTP inh inactive, HKDC1 inh inactive, STEP inh inactive, DNMT1 block inactive, SUMO1-SIM PPI inactive and Scp1 inh inactive.
For NP(=O)(OCC(F)(F)F)Oc1ccc(Cl)cc1 (centres undefined) the results were LMPTP inh inactive, HKDC1 inh inactive, STEP inh inactive, DNMT1 block inactive, SUMO1-SIM PPI inactive and Scp1 inh inactive.
`CCCCN1C(=O)C(C2c3ccccc3C(=O)N2Cc2ccccc2)C(=O)NC1=S` (centres undefined) gave LMPTP inh inactive, HKDC1 inh inactive, STEP inh inactive, DNMT1 block inactive, SUMO1-SIM PPI inactive and Scp1 inh inactive.
Screening CC1(C)CC(CCNCc2ccc3c(c2)OCO3)(Cc2ccccc2)CCO1 (centres undefined) returned LMPTP inh inactive, HKDC1 inh inactive, STEP inh inactive, DNMT1 block inactive, SUMO1-SIM PPI inactive and Scp1 inh inactive.
For COc1ccccc1/C=C1\C(=O)NC(=S)N(c2ccccc2)C1=O the results were LMPTP inh inactive, HKDC1 inh inactive, STEP inh inactive, DNMT1 block inactive, SUMO1-SIM PPI inactive and Scp1 inh inactive.
COC(=O)C1=C(c2ccc(S(C)(=O)=O)cc2)C[C@@H]2CC[C@H]1N2C(=O)NCC1CC1 was read as LMPTP inh inactive, HKDC1 inh inactive, STEP inh inactive, DNMT1 block inactive, SUMO1-SIM PPI inactive and Scp1 inh inactive.
For CCN(CC)CCCNC(=O)c1c(O)c2ccccc2n(Cc2ccccc2)c1=O the results were LMPTP inh inactive, HKDC1 inh 83.3, STEP inh inactive, DNMT1 block inactive, SUMO1-SIM PPI inactive, Scp1 inh inactive and HKDC1 act conf2 -37.1.
Screening FC(F)(F)c1ccc(-c2ccc3c(c2)CNCc2cnnn2-3)cc1 returned LMPTP inh inactive, STEP inh inactive, DNMT1 block inactive and SUMO1-SIM PPI inactive.
Cc1cc(/C=C2/C(=O)NC(=O)N(c3ccc(Br)cc3)C2=O)c(C)n1C was read as LMPTP inh inactive, HKDC1 inh inactive, STEP inh inactive, DNMT1 block inactive, SUMO1-SIM PPI inactive and Scp1 inh inactive.
`CC[C@H](C)/C=C(C)/C=C/C1=CC2=C(Cl)C(=O)[C@](C)(OC(C)=O)C(=O)C2=CO1` gave LMPTP inh inactive, HKDC1 inh 58.9, STEP inh inactive, DNMT1 block inactive, SUMO1-SIM PPI inactive, Scp1 inh inactive and HKDC1 act conf2 inactive.
C[Se]C[C@@H](N)C(=O)O was read as LMPTP inh inactive, HKDC1 inh inactive, STEP inh inactive, DNMT1 block inactive, SUMO1-SIM PPI inactive, Scp1 inh 68.2, Scp-1 conf 31.1, MG interference inactive and Scp-1 Tm shift inactive.
For CC1CCC(C)(NS(=O)(=O)OCC(Cl)(Cl)Cl)CC1 (centres undefined) the results were LMPTP inh inactive, HKDC1 inh 37.8, STEP inh inactive, DNMT1 block inactive, SUMO1-SIM PPI inactive, Scp1 inh inactive and HKDC1 act conf2 inactive.
`Nc1c(Br)cc2c3c(cccc13)-c1ccccc1-2` gave HKDC1 inh 70.5, Scp1 inh inactive and HKDC1 act conf2 inactive.
